Source: ChEMBL document CHEMBL1127335, “Inhibitors of acyl-CoA: cholesterol O-acyl transferase (ACAT) as hypocholesterolemic agents. 6. The first water-soluble ACAT inhibitor with lipid-regulating activity” (J Med Chem, 1994)

How the values were obtained:
Caco-2 = assay: Activity of compound in an intestine model using Caco-2 cells; type: functional, cell-based; details: Homo sapiens, Caco-2, Intestine
Summary of the method: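 CaCo-2 intestinal cells incubated with radiolabeled oleic acid in the presence of test agent; ACAT activity in intact cells read as oleate incorporation into cholesteryl esters, with triglyceride and phospholipid incorporation also followed up to 100 µM. IC50 averaged over three separate experiments.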

Rattus norvegicus [1] = assay: Chronic effect on preestablished dyslipidemia in rats for HDL-C at 30 mg/kg of compound was determined; type: functional
Summary of the method: (§1)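 Plasma total cholesterol measured; HDL-C separated by dextran sulfate precipitation of whole plasma, nonHDL-C derived. n = 5/group, mean ± SEM, % change versus PCC-fed controls; chow-fed controls included.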

Rattus norvegicus [2] = assay: […] activity in rats at a dose of 1 mg/kg of compound was determined; type: functional
Summary of the method: (§2)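 Acute model in rats: one dose given, then ad libitum overnight feeding of chow supplemented with peanut oil (5.5%), cholesterol (1.5%) and cholic acid (0.5%). Plasma cholesterol measured; n = 5/group; mean ± SEM; percent change relative to PCC-fed controls. ED50 is the dose that lowers plasma cholesterol by 50%.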

Rattus norvegicus [3] = assay: Chronic effect on preestablished dyslipidemia in rats for HDL-C at 1 mg/kg of compound was determined; type: functional; summary of the method: as §1
Rattus norvegicus [4] = assay: […] activity in rats at a dose of 30 mg/kg was determined; type: functional; summary of the method: as §2
Rattus norvegicus [5] = assay: Chronic effect on preestablished dyslipidemia in rats for total cholesterol at 10 mg/kg of compound was determined; type: functional; summary of the method: as §1
Rattus norvegicus [6] = assay: Anti hypercholesterolemic activity in rats at a dose of 0.3 mg/kg of compound was determined; type: functional; summary of the method: as §2
Rattus norvegicus [7] = assay: Chronic effect on preestablished dyslipidemia in rats for HDL-C at 0.3 mg/kg of compound was determined; type: functional; summary of the method: as §1
Rattus norvegicus [8] = assay: Chronic effect on preestablished dyslipidemia in rats for nonHDL-C at 1 mg/kg of compound was determined; type: functional; summary of the method: as §1
Rattus norvegicus [9] = assay: Chronic effect on preestablished dyslipidemia in rats for total cholesterol at 30 mg/kg of compound was determined; type: functional; summary of the method: as §1
Rattus norvegicus [10] = assay: Chronic effect on preestablished dyslipidemia in rats for total cholesterol at 3 mg/kg of compound was determined; type: functional; summary of the method: as §1
Rattus norvegicus [11] = assay: Chronic effect on preestablished dyslipidemia in rats for nonHDL-C at 3 mg/kg of compound was determined; type: functional; summary of the method: as §1
Rattus norvegicus [12] = assay: Chronic effect on preestablished dyslipidemia in rats for nonHDL-C at 30 mg/kg of compound was determined; type: functional; summary of the method: as §1
Rattus norvegicus [13] = assay: […] activity in rats at a dose of 3 mg/kg of compound was determined; type: functional; summary of the method: as §2
Rattus norvegicus [14] = assay: Chronic effect on preestablished dyslipidemia in rats for total cholesterol at 0.3 mg/kg of compound was determined; type: functional; summary of the method: as §1
[15] = Partition coefficient was measured by the shake flask method at pH 7.4.; type: physicochemical; details: octanol/water
Summary of the method: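 Log P determined by shake-flask partitioning at pH 7.4.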

Rattus norvegicus [16] = species: Rattus norvegicus; assay: Dose required to lower the plasma cholesterol by 50% in rats was determined; type: functional; summary of the method: as §2
Rattus norvegicus [17] = assay: Chronic effect on preestablished dyslipidemia in rats for total cholesterol at 1 mg/kg of compound was determined; type: functional; summary of the method: as §1
Rattus norvegicus [18] = assay: Chronic effect on preestablished dyslipidemia in rats for HDL-C at 3 mg/kg of compound was determined; type: functional; summary of the method: as §1
Rattus norvegicus [19] = assay: Chronic effect on preestablished dyslipidemia in rats for nonHDL-C at 0.3 mg/kg of compound was determined; type: functional; summary of the method: as §1
Rattus norvegicus [20] = assay: Chronic effect on preestablished dyslipidemia in rats for nonHDL-C at 10 mg/kg of compound was determined; type: functional; summary of the method: as §1
Rattus norvegicus [21] = assay: Chronic effect on preestablished dyslipidemia in rats for HDL-C at 10 […] of compound was determined; type: functional; summary of the method: as §1
Rattus norvegicus [22] = assay: […] activity in rats at a dose of 10 mg/kg was determined; type: functional; summary of the method: as §2
[23] = target: T1, Sterol O-acyltransferase 1 (Rattus norvegicus, UniProt O70536); assay: Compound was evaluated for the Acyl coenzyme A:cholesterol acyltransferase inhibition using microsomes isolated from the livers of cholesterol fed rats; set-up: species or system Liver
T1 sequence (O70536 whole entry): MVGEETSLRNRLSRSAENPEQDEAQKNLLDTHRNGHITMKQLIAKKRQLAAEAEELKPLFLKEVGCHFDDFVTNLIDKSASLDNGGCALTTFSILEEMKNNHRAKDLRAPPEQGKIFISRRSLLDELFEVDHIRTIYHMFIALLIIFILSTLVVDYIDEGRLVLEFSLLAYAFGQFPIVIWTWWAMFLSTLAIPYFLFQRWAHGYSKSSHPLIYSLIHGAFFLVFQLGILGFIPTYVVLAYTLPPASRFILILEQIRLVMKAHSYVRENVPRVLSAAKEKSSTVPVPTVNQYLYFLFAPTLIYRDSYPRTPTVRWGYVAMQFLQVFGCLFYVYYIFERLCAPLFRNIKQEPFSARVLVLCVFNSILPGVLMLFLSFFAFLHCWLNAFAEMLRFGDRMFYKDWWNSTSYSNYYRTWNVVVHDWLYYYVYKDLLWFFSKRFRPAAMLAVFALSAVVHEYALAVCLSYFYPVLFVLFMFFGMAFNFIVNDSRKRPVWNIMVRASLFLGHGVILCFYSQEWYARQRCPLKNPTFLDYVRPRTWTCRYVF
Summary of the method: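 Liver microsomes prepared from cholesterol-fed rats used as ACAT source. IC50 determined from four drug concentrations per assay, in four separate assays, and reported as the mean.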

Rattus norvegicus [24] = assay: Chronic effect on preestablished dyslipidemia in rats for HDL-C at 10 mg/kg of compound was determined; type: functional; summary of the method: as §1
Rattus norvegicus [25] = assay: […] activity in rats at a dose of 100 mg/kg of compound was determined; type: functional; summary of the method: as §2
Rattus norvegicus [26] = assay: […] activity in rats at a dose of 10 mg/kg of compound was determined; type: functional; summary of the method: as §2
Rattus norvegicus [27] = assay: Chronic effect on preestablished dyslipidemia in rats for total cholesterol at 100 mg/kg of compound was determined; type: functional; summary of the method: as §1
Rattus norvegicus [28] = assay: Chronic effect on preestablished dyslipidemia in rats for nonHDL-C at 100 mg/kg of compound was determined; type: functional; summary of the method: as §1
Rattus norvegicus [29] = assay: Chronic effect on preestablished dyslipidemia in rats for HDL-C at 100 mg/kg of compound was determined; type: functional; summary of the method: as §1
[30] = target: T1, Sterol O-acyltransferase 1; assay: Compound was evaluated for the Acyl coenzyme A:cholesterol acyltransferase inhibition using microsomes isolated from the livers of cholesterol fed rats.; set-up: species or system Liver
Summary of the method: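 Liver microsomes from cholesterol-fed rats served as the ACAT source. IC50 was determined in four separate assays, each using four drug concentrations, and averaged.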

Rattus norvegicus [31] = assay: […] activity in rats at a dose of 30 mg/kg of compound was determined; type: functional; summary of the method: as §2

SMILES | Effect (Rattus norvegicus [1]) | Activity (Rattus norvegicus [2]) | Effect (Rattus norvegicus [3]) | Effect (Rattus norvegicus [5]) | Effect (Rattus norvegicus [8]) | Effect (Rattus norvegicus [9]) | Effect (Rattus norvegicus [10]) | Effect (Rattus norvegicus [11]) | Effect (Rattus norvegicus [12]) | Activity (Rattus norvegicus [13]) | ED50 (Rattus norvegicus [16]) | Effect (Rattus norvegicus [17]) | Effect (Rattus norvegicus [18]) | Effect (Rattus norvegicus [20]) | further results
CC(C)c1cccc(C(C)C)c1OC(=O)[N-]S(=O)(=O)Oc1c(C(C)C)cccc1C(C)C.[Na+] | 44 mg/dL | 98 | 25 mg/dL | 111 mg/dL | 102 mg/dL | 91 mg/dL | 92 mg/dL | 53 mg/dL | 47 mg/dL | 78 | 1.8 mg/kg | 127 mg/dL | 39 mg/dL | 59 mg/dL | IC50 (Caco-2): 0.93 µM; Activity (Rattus norvegicus [4]): 50; Activity (Rattus norvegicus [6]): 142; Effect (Rattus norvegicus [7]): 11 mg/dL; Effect (Rattus norvegicus [14]): 204 mg/dL; logD [15]: 2.98; Effect (Rattus norvegicus [19]): 192 mg/dL; Effect (Rattus norvegicus [21]): 52 mg/dL; Activity (Rattus norvegicus [22]): 56; IC50 [23]: 5.3 µM
CCCCCCCN(CCCCCSc1nc(-c2ccccc2)c(-c2ccccc2)[nH]1)C(=O)Nc1ccc(F)cc1F [LECIMIBIDE] | 21 mg/dL | 158 | 10 mg/dL | 154 mg/dL | 234 mg/dL | 120 mg/dL | 217 mg/dL | 203 mg/dL | 98 mg/dL | 122 | 15.2 mg/kg | 244 mg/dL | 14 mg/dL | 135 mg/dL | Effect (Rattus norvegicus [24]): 18 mg/dL; Activity (Rattus norvegicus [25]): 79; Activity (Rattus norvegicus [26]): 77; Effect (Rattus norvegicus [27]): 119 mg/dL; Effect (Rattus norvegicus [28]): 87 mg/dL; Effect (Rattus norvegicus [29]): 32 mg/dL; IC50 [30]: 0.018 µM; Activity (Rattus norvegicus [31]): 74
